# High-throughput results deposited in PubChem BioAssay by several laboratories.
# CRFR2-BP antag = antagonists of CRF-BP/CRF-R2 complex, primary screen, cell-based, HEK293, calcium dye fluorescence, uHTS | CRF-induced calcium fluorescence | inhibition, % at 11.8 µM | 0.59% of 350,000 active | AID 588475, 2011;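 active = inhibition of the ligand-induced calcium signal above about 50% at the single tested concentration, limit read from the data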
# beta cell repl = inducers of MIN6 beta-cell proliferation, primary screen, ATP luminescence, uHTS; MIN6 cells proliferation, ATPlite luminescence, 48 h; cells starved in 0.2% serum; 100% = growth in 10% serum; proliferation, % at 10 µM; 0.29% of 330,000 active; AID 2380, 2010;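 active = compounds whose signal lies at least 3.5 SD above the mean of all wells on their plate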;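 also: 0% = DMSO-treated cells in low-serum medium and 100% = 10% serum control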
# hiPSC survival = enhancers of single-cell hiPSC survival, primary screen, ATPlite luminescence; 100% = ROCK inhibitor wells, 0% = DMSO; survival enhancement, % at 20 µM; 0.044% of 360,000 active; AID 602274, 2012; in the data active = survival enhancement above about 18%;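 also: cells exposed to compounds for 16 hours before the ATP read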
# CRFBP-R2 agonist = agonists of CRF-BP/CRF-R2 complex, primary screen, cell-based, HEK293, calcium dye fluorescence, uHTS; CRF-binding protein / CRF receptor 2 complex (human); calcium dye fluorescence (FLIPR); percent of saturating CRF peptide response; activation, % at 13.2 µM; 0.46% of 350,000 active; AID 588473, 2011;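 active = activation of at least 50%, plus an integration ratio under a set limit after plate pattern correction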;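 also: plate controls were neutral control wells without compound for no effect and CRF at EC100 for full effect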
# Cardio protect = cardioprotection against H2O2-induced cell death, primary screen, uHTS, H9c2 cells, ATPLite luminescence | protection from H2O2 cell death, % at 20 µM | 0.63% of 360,000 active | H9c2 cardiomyocytes, H2O2 injury protection, 2 h;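 active = compounds giving at least 50% protection of heart cells from peroxide-induced death in the single-dose screen, raw or plate-pattern-corrected value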;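 also: 0% = DMSO wells with peroxide and 100% = DMSO wells without peroxide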
# UCH37 inh = inhibitors of human UCH37 deubiquitinase, primary screen, biochemical, Ub-AMC cleavage, fluorescence. Ubiquitin carboxyl-terminal hydrolase isozyme L5 (Homo sapiens), Q9Y5K5. purified proteasome/UCH37. inhibition, % (test concentration not listed). 0.33% of 330,000 active. AID 588478, 2011;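 active = mean inhibition over replicate wells above about 20%, limit read from the data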;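 also: 0% = compound-free wells with enzyme and 100% = wells lacking proteasome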
# Target sequence (Q9Y5K5 whole entry, looked up): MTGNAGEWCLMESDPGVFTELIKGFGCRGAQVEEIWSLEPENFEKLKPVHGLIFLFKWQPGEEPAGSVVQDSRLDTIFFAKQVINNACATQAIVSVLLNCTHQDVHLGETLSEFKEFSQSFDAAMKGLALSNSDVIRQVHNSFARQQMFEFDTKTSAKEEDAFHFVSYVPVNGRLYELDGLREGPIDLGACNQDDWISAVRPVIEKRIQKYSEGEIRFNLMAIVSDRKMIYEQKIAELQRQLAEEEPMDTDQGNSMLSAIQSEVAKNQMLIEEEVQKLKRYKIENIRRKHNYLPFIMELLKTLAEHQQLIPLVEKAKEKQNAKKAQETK
#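 Reagent: Ub-AMC substrate; assay system: Proteasome-associated human UCH37 deubiquitinase; controls: no-proteasome and no-compound wells; read-out: % inhibition of Ub-AMC cleavage fluorescence; timing: 30 min preincubation with enzyme, 25 min cleavage at room temperature; signal: AMC fluorescence from Ub-AMC cleavage, excitation 355 nm, emission 460 nm; buffer or medium: Tris-HCl pH 7.4 plus ovalbumin, ATP-MgCl2, DTT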
# Active calls of the source: *; nt = no result given. Only some compounds are listed: those with a hit (about 2.1% of all), similar ones and a draw of the others.
SMILES,CRFR2-BP antag,beta cell repl,hiPSC survival,CRFBP-R2 agonist,Cardio protect,UCH37 inh
COc1cccc(C2C3=C(CCCC3=O)Nc3[nH]n(-c4ccccc4)c(=O)c32)c1 (stereo not drawn),17,-3,0,-3,5,5
CCN(CC)C(=O)C[n+]1cccc(C=NO)c1,nt,nt,nt,nt,nt,2
Cc1cc(C)c2c(ccc3ccccc32)n1,-10,nt,1,-4,11,nt
Cc1ccc(C(=O)Nc2nc(-c3ccccn3)cs2)s1,-4,-7,0,1,59*,3
COc1ccccc1C(=O)NCC(=O)NN=Cc1ccncc1,nt,nt,nt,nt,nt,30*
COc1ccc(C(CCN2CCCCC2)c2c(OC)cc(OC)c3c(-c4ccccc4)cc(=O)oc23)cc1 (stereo not drawn),-32,-8,-3,59*,-8,-3
COc1cc(C(=O)NN=Cc2ccc(OC(=O)c3ccccc3Cl)cc2)ccc1O,nt,nt,nt,nt,nt,3
NC(=O)CS(=O)(=O)c1nc2ccccc2n1Cc1ccccc1F,118*,0,4,2,0,2
C/C(=N\NC(=O)CSCc1ccc([N+](=O)[O-])cc1)c1ccccc1O,17,0,-2,1,63*,nt
CCOc1c(OC(C)=O)ccc(/C=C2\N=C(SCC)SC2=O)c1[N+](=O)[O-],14,-4,-1,1,-34,6
COc1c2c(c(OC)c3ccccc13)[C@@]1(OC2)O[C@H](CCO)C[C@H](O)[C@H]1O,101*,nt,0,1,16,nt
Cc1cc(C=Nn2cnnc2)c(C)n1-c1ccc(C(=O)O)cc1,nt,nt,nt,nt,nt,8
CC(C)(C)OC(=O)N1CCCN(C(=O)Nc2ccccc2)CC1,-5,1,0,1,0,2
COc1ccc(CC(=O)N2CCN(c3ccccc3F)CC2)cc1OC,10,1,0,1,-6,nt
CCc1cc(C(=O)NN=Cc2ccc(O)cc2)c2ccccc2n1,nt,nt,nt,nt,nt,6
N#C/C(=N\Nc1cccc(Cl)c1)C(=O)c1ccccc1,47,-6,-3,58*,-28,nt
CCOC(=O)c1ccc2c(c1)n(CC)c(/C=C/N(C)c1ccccc1)[n+]2CC,-16,-5,-3,0,-14,24*
O=C(CN(C(=O)Cn1nnc(-c2cccs2)n1)c1cnc2ccccc2c1)NCC1CCCO1 (stereo not drawn),8,-3,-1,-4,83*,2
COc1ccccc1C=NNC(=O)COCC(=O)NN=Cc1ccccc1OC,nt,nt,nt,nt,nt,6
COc1ccc(C=NNC(=O)c2cccnc2)cc1CN1CCc2cc(OC)c(OC)cc2C1C (stereo not drawn),nt,nt,nt,nt,nt,3
COc1ccc(C=C(C#N)C(=O)c2ccccc2)cc1,nt,nt,-2,nt,nt,nt
CN(C)S(=O)(=O)c1ccc(C(=O)OCC(=O)Nc2ccc(OC(F)F)cc2)cc1,96*,-3,0,3,-4,2
CCN(CC)S(=O)(=O)c1ccc2c(c1)N(CC(=O)NCc1ccco1)C(=O)CO2,83*,1,-1,-1,1,2
CCOC(=O)c1c(-c2ccc(C)o2)csc1NC(=O)CSc1nnc(C)s1,15,-4,0,0,-7,0
NC(=O)c1ccccc1N=Cc1ccccn1,-10,2,0,1,78*,-174
COc1ccccc1C=NNC(=O)C(=O)NCc1cccnc1,nt,nt,nt,nt,nt,4
Cc1ccc(C=NNC(=O)COc2ccc(Cl)c(C)c2)o1,nt,nt,nt,nt,nt,7
